Measured values as given in ChEMBL document CHEMBL4257443, “The discovery of a potent Nav1.3 inhibitor with good oral pharmacokinetics” (Medchemcomm, 2017).
Activity calls are given as the source filed them. The calls are words filed in the database; no cut-off is given here.

What was measured:
[1] = Elimination half life in rat; assay type: ADME, organism-based; conditions: in vivo, read-out: beta t1/2 (converted)
[2] = Dissociation constant, pKa of compound; assay type: physicochemical
[3] = Clearance in cynomolgus monkey liver microsomes; assay type: ADME, Macaca fascicularis, microsome; conditions: read-out: CLH
[4] = target: T1, Sodium channel protein type 3 subunit alpha (Homo sapiens, UniProt Q9NY46); assay: Inhibition of human NaV1.3 expressed in HEK cells by electrophysiological method; assay type: cell-based
T1 sequence (Q9NY46 whole entry): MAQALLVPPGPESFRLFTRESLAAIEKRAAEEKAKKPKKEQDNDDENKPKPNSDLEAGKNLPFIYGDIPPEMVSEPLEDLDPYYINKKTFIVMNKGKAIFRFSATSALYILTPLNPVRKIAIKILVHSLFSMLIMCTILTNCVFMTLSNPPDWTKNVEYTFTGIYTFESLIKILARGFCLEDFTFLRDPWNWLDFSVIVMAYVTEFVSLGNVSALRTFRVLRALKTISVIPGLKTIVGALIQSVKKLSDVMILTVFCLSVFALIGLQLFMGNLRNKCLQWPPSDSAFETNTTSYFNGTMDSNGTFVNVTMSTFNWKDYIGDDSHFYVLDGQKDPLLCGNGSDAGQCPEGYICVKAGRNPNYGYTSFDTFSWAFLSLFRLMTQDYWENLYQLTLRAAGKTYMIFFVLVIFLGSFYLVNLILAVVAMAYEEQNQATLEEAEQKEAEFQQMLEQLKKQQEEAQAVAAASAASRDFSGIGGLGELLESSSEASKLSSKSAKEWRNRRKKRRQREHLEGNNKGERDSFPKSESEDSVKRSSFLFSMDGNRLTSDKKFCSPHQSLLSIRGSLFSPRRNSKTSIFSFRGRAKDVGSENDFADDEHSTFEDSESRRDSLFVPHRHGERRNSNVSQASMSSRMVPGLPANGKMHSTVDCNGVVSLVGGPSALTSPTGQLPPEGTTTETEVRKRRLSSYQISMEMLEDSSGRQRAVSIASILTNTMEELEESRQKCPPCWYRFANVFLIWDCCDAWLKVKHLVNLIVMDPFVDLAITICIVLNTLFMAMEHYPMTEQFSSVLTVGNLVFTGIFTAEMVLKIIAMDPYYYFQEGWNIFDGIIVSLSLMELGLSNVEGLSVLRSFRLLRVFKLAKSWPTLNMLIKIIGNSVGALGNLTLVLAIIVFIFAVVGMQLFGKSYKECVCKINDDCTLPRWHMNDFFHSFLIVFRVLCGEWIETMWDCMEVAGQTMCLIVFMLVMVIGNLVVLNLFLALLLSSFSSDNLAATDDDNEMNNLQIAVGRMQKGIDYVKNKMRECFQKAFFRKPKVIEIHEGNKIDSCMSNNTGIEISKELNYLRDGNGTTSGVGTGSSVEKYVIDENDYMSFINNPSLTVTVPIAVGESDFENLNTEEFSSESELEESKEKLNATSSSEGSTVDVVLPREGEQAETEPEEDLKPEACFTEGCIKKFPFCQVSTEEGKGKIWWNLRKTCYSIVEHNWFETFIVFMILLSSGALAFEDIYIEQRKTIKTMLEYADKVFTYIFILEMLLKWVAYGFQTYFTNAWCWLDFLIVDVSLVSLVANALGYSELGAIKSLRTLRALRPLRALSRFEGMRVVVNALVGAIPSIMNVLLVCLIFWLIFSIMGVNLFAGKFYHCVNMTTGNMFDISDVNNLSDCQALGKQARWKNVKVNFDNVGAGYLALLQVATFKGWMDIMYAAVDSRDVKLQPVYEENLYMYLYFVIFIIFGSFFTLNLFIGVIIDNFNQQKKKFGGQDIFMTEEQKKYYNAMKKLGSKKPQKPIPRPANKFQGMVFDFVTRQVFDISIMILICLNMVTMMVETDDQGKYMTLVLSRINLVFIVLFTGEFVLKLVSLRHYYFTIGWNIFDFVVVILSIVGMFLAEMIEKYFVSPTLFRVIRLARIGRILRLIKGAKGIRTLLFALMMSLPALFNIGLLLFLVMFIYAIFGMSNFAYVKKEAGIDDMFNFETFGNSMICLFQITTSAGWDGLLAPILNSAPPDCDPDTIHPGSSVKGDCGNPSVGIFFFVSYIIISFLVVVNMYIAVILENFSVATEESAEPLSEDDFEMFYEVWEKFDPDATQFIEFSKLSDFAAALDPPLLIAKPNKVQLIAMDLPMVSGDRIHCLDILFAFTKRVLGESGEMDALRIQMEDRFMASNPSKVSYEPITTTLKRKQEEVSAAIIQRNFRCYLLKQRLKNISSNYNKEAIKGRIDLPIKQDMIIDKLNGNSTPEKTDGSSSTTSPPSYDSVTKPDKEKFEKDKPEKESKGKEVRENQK

CYP2C9 = CYP2C9 (Homo sapiens, UniProt P11712); assay: Inhibition of CYP2C9 (unknown origin) at 3 uM by high throughput assay relative to control; assay type: ADME
[5] = target: Sodium channel protein type 2 subunit alpha (Homo sapiens, UniProt Q99250); assay: Inhibition of human NaV1.2
Sequence of Sodium channel protein type 2 subunit alpha (Q99250 whole entry): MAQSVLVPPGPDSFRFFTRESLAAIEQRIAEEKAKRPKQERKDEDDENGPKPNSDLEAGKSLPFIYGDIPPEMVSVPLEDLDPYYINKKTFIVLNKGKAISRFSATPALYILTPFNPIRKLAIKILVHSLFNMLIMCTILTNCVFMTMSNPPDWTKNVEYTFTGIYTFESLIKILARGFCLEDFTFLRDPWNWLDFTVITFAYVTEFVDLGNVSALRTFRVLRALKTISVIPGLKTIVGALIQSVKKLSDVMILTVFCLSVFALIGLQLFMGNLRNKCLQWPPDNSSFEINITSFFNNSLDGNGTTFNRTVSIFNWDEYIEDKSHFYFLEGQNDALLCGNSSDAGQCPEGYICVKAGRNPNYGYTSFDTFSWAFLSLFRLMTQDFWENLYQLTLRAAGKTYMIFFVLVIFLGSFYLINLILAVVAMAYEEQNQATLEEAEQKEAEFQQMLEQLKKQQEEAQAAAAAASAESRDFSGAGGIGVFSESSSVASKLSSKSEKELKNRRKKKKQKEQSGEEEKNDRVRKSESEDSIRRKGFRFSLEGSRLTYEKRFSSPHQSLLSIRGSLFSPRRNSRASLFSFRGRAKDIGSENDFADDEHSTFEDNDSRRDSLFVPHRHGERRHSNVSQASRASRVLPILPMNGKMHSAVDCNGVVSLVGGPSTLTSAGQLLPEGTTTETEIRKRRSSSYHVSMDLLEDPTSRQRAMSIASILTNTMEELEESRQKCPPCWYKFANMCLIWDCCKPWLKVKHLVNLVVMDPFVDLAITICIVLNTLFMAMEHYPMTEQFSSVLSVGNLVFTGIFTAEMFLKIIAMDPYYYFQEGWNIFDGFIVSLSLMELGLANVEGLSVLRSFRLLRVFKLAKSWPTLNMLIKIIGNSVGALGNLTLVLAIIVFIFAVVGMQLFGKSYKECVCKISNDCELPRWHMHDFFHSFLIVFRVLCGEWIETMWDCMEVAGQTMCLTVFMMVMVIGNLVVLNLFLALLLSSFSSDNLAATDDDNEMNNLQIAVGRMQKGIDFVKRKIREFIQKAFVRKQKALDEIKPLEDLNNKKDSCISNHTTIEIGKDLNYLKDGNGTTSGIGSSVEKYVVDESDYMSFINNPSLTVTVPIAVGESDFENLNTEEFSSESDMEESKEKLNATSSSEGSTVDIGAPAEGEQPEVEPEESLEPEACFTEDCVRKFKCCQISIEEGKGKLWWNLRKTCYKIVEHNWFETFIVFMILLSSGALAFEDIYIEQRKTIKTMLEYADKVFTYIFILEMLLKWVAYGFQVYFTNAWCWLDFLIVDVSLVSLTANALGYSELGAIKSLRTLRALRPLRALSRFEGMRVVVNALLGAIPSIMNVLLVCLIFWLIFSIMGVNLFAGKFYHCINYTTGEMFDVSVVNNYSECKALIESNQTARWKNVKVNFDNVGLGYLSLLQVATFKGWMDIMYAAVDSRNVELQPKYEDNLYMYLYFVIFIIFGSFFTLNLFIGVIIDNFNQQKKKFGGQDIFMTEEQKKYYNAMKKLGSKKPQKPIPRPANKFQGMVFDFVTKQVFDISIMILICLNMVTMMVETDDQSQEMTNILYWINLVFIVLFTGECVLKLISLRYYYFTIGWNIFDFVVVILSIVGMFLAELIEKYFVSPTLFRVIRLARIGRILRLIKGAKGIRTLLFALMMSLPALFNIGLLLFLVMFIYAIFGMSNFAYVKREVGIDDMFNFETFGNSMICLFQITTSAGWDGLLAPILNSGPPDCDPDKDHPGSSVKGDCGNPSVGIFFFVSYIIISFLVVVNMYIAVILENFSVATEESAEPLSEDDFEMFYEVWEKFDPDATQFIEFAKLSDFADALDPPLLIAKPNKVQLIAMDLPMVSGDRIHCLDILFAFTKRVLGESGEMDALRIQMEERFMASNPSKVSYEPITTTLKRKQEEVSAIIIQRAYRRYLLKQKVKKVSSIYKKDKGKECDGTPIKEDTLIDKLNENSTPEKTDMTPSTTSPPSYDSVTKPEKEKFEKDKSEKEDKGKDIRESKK

[6] = Oral bioavailability in rat; assay type: ADME, organism-based; conditions: in vivo
CYP3A4 = CYP3A4 (Homo sapiens, UniProt P08684); assay: Inhibition of CYP3A4 (unknown origin) at 3 uM by high throughput assay relative to control; assay type: ADME
[7] = Fraction unbound in rat plasma; assay type: ADME, cell-free
[8] = target: Sodium channel protein type 10 subunit alpha (Homo sapiens, UniProt Q9Y5Y9); assay: Inhibition of human NaV1.8
[9] = target: Voltage-gated inwardly rectifying potassium channel KCNH2 (Homo sapiens, UniProt Q12809); assay: Inhibition of human ERG
Sequence of Voltage-gated inwardly rectifying potassium channel KCNH2 (Q12809 whole entry): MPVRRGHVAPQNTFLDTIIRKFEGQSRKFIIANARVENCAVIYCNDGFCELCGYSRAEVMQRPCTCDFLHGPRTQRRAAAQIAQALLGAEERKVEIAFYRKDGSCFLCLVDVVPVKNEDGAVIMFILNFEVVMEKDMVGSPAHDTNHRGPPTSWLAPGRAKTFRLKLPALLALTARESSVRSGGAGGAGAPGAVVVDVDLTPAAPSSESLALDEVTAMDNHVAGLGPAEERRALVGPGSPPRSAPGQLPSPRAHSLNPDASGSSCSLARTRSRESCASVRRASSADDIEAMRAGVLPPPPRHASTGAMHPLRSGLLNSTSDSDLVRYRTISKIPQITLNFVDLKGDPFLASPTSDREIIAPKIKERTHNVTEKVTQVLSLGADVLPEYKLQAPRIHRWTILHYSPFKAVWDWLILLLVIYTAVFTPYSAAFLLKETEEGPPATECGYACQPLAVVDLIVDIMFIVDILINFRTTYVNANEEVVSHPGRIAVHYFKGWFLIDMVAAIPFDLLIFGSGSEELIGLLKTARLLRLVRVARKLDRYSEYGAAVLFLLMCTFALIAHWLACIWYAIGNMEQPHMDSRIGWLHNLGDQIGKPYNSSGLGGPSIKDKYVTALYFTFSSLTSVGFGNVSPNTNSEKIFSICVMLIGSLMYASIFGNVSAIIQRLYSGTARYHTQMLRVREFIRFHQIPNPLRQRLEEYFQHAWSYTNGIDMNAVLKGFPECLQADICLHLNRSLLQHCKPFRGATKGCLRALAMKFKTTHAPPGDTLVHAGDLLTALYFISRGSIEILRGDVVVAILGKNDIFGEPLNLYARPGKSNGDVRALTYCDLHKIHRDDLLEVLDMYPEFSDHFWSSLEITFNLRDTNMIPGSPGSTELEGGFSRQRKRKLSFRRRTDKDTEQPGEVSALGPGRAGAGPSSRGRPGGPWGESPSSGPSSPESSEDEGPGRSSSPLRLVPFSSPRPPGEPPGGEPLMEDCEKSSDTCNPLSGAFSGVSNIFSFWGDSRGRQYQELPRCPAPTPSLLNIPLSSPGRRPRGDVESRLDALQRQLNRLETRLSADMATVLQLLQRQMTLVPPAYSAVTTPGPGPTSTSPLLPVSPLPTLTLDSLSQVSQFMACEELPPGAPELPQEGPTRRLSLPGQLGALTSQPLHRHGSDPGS

MDR1 = assay: Efflux ratio of permeability across basolateral to apical over apical to basolateral side in RRCK cells expressing MDR1; assay type: ADME, cell-based, Canis lupus familiaris, MDCKII-LE; conditions: dog, MDCK-MDR1
[10] = target: Sodium channel protein type 9 subunit alpha (Homo sapiens, UniProt Q15858); assay: Inhibition of human NaV1.7
[11] = Volume of distribution in rat; assay type: ADME, organism-based; conditions: in vivo
[12] = Clearance in rat; assay type: ADME, organism-based; conditions: in vivo
[13] = Aqueous solubility of compound; assay type: physicochemical; conditions: buffer
[14] = Clearance in dog liver microsomes; assay type: ADME, Canis lupus familiaris, microsome; conditions: read-out: CLH
[15] = Clearance in human liver microsomes; assay type: ADME, microsome; conditions: read-out: CLH
[16] = Lipophilicity, log D of the compound; assay type: physicochemical; conditions: octanol/water
[17] = target: Sodium channel protein type 1 subunit alpha (Homo sapiens, UniProt P35498); assay: Inhibition of human NaV1.1
[18] = Clearance in rat liver microsomes; assay type: ADME, microsome; conditions: read-out: CLH
Rattus norvegicus [19] = assay: Antipain activity in tibial nerve transection surgery model of rat assessed as reduction of heat evoked activity at 9 to 18 mg/kg administered as iv bolus dose measured every 15 mins for 30 mins; assay type: functional, organism-based
Procedure, shortened: (§1)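 Rats given tibial nerve transection 2 to 3 weeks before recording. Anaesthesia with isoflurane (5% in O2) in a stereotaxic frame, body temperature held at 37 °C, and laminectomy to expose spinal segments L4-5. After stable baseline responses, compound given as IV bolus; evoked activity assessed every 15 min for up to 30 min per dose. Randomised, blinded dosing. Dry blood spots taken for plasma exposure.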

Rattus norvegicus [20] = assay: Antipain activity in tibial nerve transection surgery model of rat assessed as reduction of innocuous brush evoked activity at 9 to 18 mg/kg administered as iv bolus dose measured every 15 mins for 30 mins; assay type: functional, organism-based; procedure, shortened: as §1
Rattus norvegicus [21] = assay: Antipain activity in tibial nerve transection surgery model of rat assessed as reduction of mechanical punctate stimuli evoked activity at 9 to 18 mg/kg administered as iv bolus dose measured every 15 mins for 30 mins; assay type: functional, organism-based; procedure, shortened: as §1
Rattus norvegicus [22] = assay: Antipain activity in tibial nerve transection surgery model of rat assessed as reduction of noxious pinch evoked activity at 9 to 18 mg/kg administered as iv bolus dose measured every 15 mins for 30 mins; assay type: functional, organism-based; procedure, shortened: as §1
Cynomolgus monkey [23] = assay: Toxicity in cynomolgus monkey assessed as change in left ventricular pressure parameters at 30 mg/kg; assay type: organism-based, Macaca fascicularis; conditions: in vivo
Rattus norvegicus [24] = assay: Antipain activity in tibial nerve transection surgery model of rat assessed as reduction of mechanical punctate stimuli evoked activity at 3 to 10 mg/kg administered as iv bolus dose measured every 15 mins for 30 mins; assay type: functional, organism-based
Procedure, shortened: (§2)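 Rats had tibial nerve transection 2–3 weeks before recording. Under isoflurane anaesthesia (5% in O2) in a stereotaxic frame, body temperature was held at 37 °C and L4-5 spinal segments were exposed by laminectomy. After stable baseline responses, compound was given as an IV bolus, with effects assessed every 15 min for up to 30 min per dose. Treatment was randomised and blinded, and dry blood spots were taken for plasma exposure.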

Rattus norvegicus [25] = assay: Prodrug conversion in po dosed rat assessed as formation of N-(3-chloro-4-(trifluoromethoxy)benzyl)-3-fluoro-4-(N-thiazol-2-ylsulfamoyl)benzamide; assay type: ADME, organism-based; conditions: in vivo
Cynomolgus monkey [26] = assay: Toxicity in cynomolgus monkey assessed as change in heart rate at 30 mg/kg; assay type: organism-based, Macaca fascicularis; conditions: in vivo
Rattus norvegicus [27] = assay: Antipain activity in tibial nerve transection surgery model of rat assessed as reduction of noxious pinch evoked activity at 3 to 10 mg/kg administered as iv bolus dose measured every 15 mins for 30 mins; assay type: functional, organism-based; procedure, shortened: as §2
Cynomolgus monkey [28] = assay: Toxicity in cynomolgus monkey assessed as change in systolic blood pressure at 30 mg/kg; assay type: organism-based, Macaca fascicularis; conditions: in vivo
Cynomolgus monkey [29] = assay: Toxicity in cynomolgus monkey assessed as effect on ECG parameters at 30 mg/kg; assay type: organism-based, Macaca fascicularis; conditions: in vivo
Rattus norvegicus [30] = assay: Antipain activity in tibial nerve transection surgery model of rat assessed as reduction of heat evoked activity at 3 to 10 mg/kg administered as iv bolus dose measured every 15 mins for 30 mins; assay type: functional, organism-based; procedure, shortened: as §2
Rattus norvegicus [31] = assay: Antipain activity in tibial nerve transection surgery model of rat assessed as reduction of innocuous brush evoked activity at 3 to 10 mg/kg administered as iv bolus dose measured every 15 mins for 30 mins; assay type: functional, organism-based; procedure, shortened: as §2
Cynomolgus monkey [32] = assay: Toxicity in cynomolgus monkey assessed as change in diastolic blood pressure at 30 mg/kg; assay type: organism-based, Macaca fascicularis; conditions: in vivo
[33] = target: T1, Sodium channel protein type 3 subunit alpha; assay: Inhibition of NaV1.3 (unknown origin) expressed in HEK293 cells by CC2-DMPE/DiSBAC2(3) dye-based FRET assay; assay type: cell-based
[34] = target: Sodium channel protein type 3 subunit alpha (Rattus norvegicus, UniProt P08104); assay: Inhibition of rat NaV1.3 by electrophysiological method
[35] = target: Sodium channel protein type 8 subunit alpha (Homo sapiens, UniProt Q9UQD0); assay: Inhibition of human NaV1.6
[36] = target: Sodium channel protein type 4 subunit alpha (Homo sapiens, UniProt P35499); assay: Inhibition of human NaV1.4
[37] = target: Sodium channel protein type 5 subunit alpha (Homo sapiens, UniProt Q14524); assay: Inhibition of human NaV1.5
[38] = target: Sodium channel protein type 9 subunit alpha (Rattus norvegicus, UniProt O08562); assay: Inhibition of rat NaV1.7
Tibial nerve [39] = assay: Effect on heat evoked afferent firing in rat skin-tibial nerve at 0.01 to 1 uM; assay type: functional, tissue-based
Procedure, shortened: (§3)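 Compound was applied to the isolated skin-tibial nerve preparation at 0.01, 0.03, 0.1, 0.3 and 1 µM. Heat-evoked afferent firing and ongoing nerve activity were recorded.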

[40] = Protein binding in rat plasma by equilibrium dialysis method; assay type: ADME, cell-free; conditions: read-out: PPB (converted)
Procedure, shortened: (§4)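 Plasma protein binding measured by equilibrium dialysis.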

[41] = Ratio of drug level in rat at 100 mg/kg, po to IC50 for rat NaV1.3; assay type: ADME, organism-based; conditions: in vivo
[42] = Protein binding in dog plasma; assay type: ADME, cell-free, Canis lupus familiaris; conditions: read-out: PPB
Rattus norvegicus [43] = assay: Toxicity in rat assessed as decrease in core body temperature at 100 to 500 mg/kg, po; assay type: organism-based; conditions: in vivo
Tibial nerve [44] = assay: Effect on ongoing nerve activity in rat skin-tibial nerve at 0.01 to 1 uM; assay type: functional, tissue-based; procedure, shortened: as §3
[45] = Ratio of drug level in cynomolgus monkey treated with (2-(4-(3-chloro-4-(trifluoromethoxy)benzylcarbamoyl)-2-fluorophenylsulfonylimino)thiazol-3(2H)-yl)methyl dihydrogen phosphate at 30 mg/kg to IC50 for cynomolgus monkey NaV1.3; assay type: ADME, organism-based, Macaca fascicularis; conditions: in vivo
[46] = Ratio of drug level in tibial nerve transection surgery model of rat treated with (2-(4-(3-chloro-4-(trifluoromethoxy)benzylcarbamoyl)-2-fluorophenylsulfonylimino)thiazol-3(2H)-yl)methyl dihydrogen phosphate at 3 to 10 mg/kg administered as iv bolus dose to IC50 for rat NaV1.3; assay type: ADME, organism-based; conditions: in vivo
[47] = Protein binding in human plasma by equilibrium dialysis method; assay type: ADME, cell-free; conditions: read-out: PPB (converted); procedure, shortened: as §4
Rattus norvegicus [48] = assay: Toxicity in rat assessed as decrease in heart rate at 100 to 500 mg/kg, po; assay type: organism-based; conditions: in vivo
Rattus norvegicus [49] = assay: Toxicity in rat assessed as increase in blood pressure at 100 to 500 mg/kg, po; assay type: organism-based; conditions: in vivo

| SMILES | pKa [2] | IC50 [4] [µM] | inhibition at 3 µM (CYP2C9) [%] | IC50 [5] [µM] | bioavailability [6] [%] | inhibition at 3 µM (CYP3A4) [%] | IC50 [8] [µM] | IC50 [9] [µM] | efflux ratio (MDR1) | IC50 [10] [µM] | Vd [11] [L/kg] | clearance [12] [mL/min/kg] | solubility [13] | microsomal CLint [15] [µL/min/mg] | logD [16] | IC50 [17] [µM] | IC50 [35] [µM] | IC50 [37] [µM] | also measured |
| --- | --- | --- | --- | --- | --- | --- | --- | --- | --- | --- | --- | --- | --- | --- | --- | --- | --- | --- | --- |
| O=S(=O)(Nc1ncns1)c1ccc(OCc2ccc(OC(F)(F)F)c(Cl)c2)cc1 | 4.1 | 0.022 | 85 | 2.76 | 73 | 75 | 15.1 | > 10 | 1 | 5.1 | 1 | 2 | 99 µM | 15 | 2.65 | 0.455 |  |  | half-life [1]: 7 h; microsomal CLint [3]: < 32 µL/min/mg; fraction unbound [7]: 0.00024; microsomal CLint [14]: < 18 µL/min/mg; microsomal CLint [18]: < 14 µL/min/mg |
| CC(C)C[C@H](CN)CC(=O)O |  |  |  |  |  |  |  |  |  |  |  |  |  |  |  |  |  |  | Activity (Rattus norvegicus [19]): Active; Activity (Rattus norvegicus [20]): Active; Activity (Rattus norvegicus [21]): Active; Activity (Rattus norvegicus [22]): Active |
| O=C(NCc1ccc(OC(F)(F)F)c(Cl)c1)c1ccc(S(=O)(=O)/N=c2\sccn2COP(=O)(O)O)c(F)c1 |  |  |  |  |  |  |  |  |  |  |  |  |  |  |  |  |  |  | Activity (Cynomolgus monkey [23]): Non-Toxic; Activity (Rattus norvegicus [24]): inactive; Drug metabolism (Rattus norvegicus [25]): Metabolite_Detected; Activity (Cynomolgus monkey [26]): Non-Toxic; Activity (Rattus norvegicus [27]): Active; Activity (Cynomolgus monkey [28]): Non-Toxic; Activity (Cynomolgus monkey [29]): Non-Toxic; Activity (Rattus norvegicus [30]): inactive; Activity (Rattus norvegicus [31]): inactive; Activity (Cynomolgus monkey [32]): Non-Toxic |
| O=C1[C@@H](N2CC[C@H](c3cc(Cl)cc(Cl)c3)C2)CCN1c1ccc(S(=O)(=O)Nc2nccs2)cc1 |  |  |  |  |  |  |  |  |  |  |  |  |  |  |  |  |  |  | IC50 [33]: < 2 µM |
| O=C(Nc1ccc(S(=O)(=O)Nc2nccs2)cc1)C(c1ccccc1)c1ccccc1 |  | 0.017 | 79 | 0.393 |  |  | 3 |  | 30 | 5.2 |  |  | 268 µg/mL | 15 | 3.3 | 0.032 | 10.3 | 9.2 | IC50 [34]: 0.006 µM; IC50 [36]: 10 µM; IC50 [38]: 0.068 µM |
| O=C(NCc1ccc(OC(F)(F)F)c(Cl)c1)c1ccc(S(=O)(=O)Nc2nccs2)c(F)c1 | 6.4 | 0.011 | 66 | 0.429 | 58 | 66 | 12.4 | 17.7 | 3.5 | 0.289 | 1.1 | 3.9 | 12 µg/mL | < 8 | 3.3 | 0.02 | 1.05 | 15.8 | Activity (Tibial nerve [39]): inactive; fraction unbound [40]: 0.002; Ratio [41]: 12; fraction unbound [42]: < 0.002; Activity (Rattus norvegicus [43]): Toxic; Activity (Tibial nerve [44]): inactive; Ratio [45]: 62; Ratio [46]: <= 15; fraction unbound [47]: 0.002; Activity (Rattus norvegicus [48]): Toxic; Activity (Rattus norvegicus [49]): Toxic |
| O=C(NCc1ccc(OC(F)(F)F)c(Cl)c1)c1ccc(S(=O)(=O)Nc2ncns2)c(F)c1 | 3.3 | 0.013 | 88 | 0.92 | 4 | 88 | 11.3 | > 100 | 1 | 1.8 | 0.1 | 4.4 | 369 µg/mL | < 8 | 2.1 | 0.012 | 2.1 | 4.87 |  |
